# Measurements published in ChEMBL document CHEMBL1926607 (J Med Chem, 2011).
# The source made the active and inactive calls. No cut-off for these calls is given here.
# What was measured:
# [1] = target: T1, 5-hydroxytryptamine receptor 1A (Rattus norvegicus, UniProt P19327); test: Displacement of [3H]-8-OH-DPAT from 5-HT1A receptor in Sprague-Dawley albinus rat cerebral cortex membranes after 15 mins; type: cell membranes, Membrane
# T1 sequence (P19327 whole entry): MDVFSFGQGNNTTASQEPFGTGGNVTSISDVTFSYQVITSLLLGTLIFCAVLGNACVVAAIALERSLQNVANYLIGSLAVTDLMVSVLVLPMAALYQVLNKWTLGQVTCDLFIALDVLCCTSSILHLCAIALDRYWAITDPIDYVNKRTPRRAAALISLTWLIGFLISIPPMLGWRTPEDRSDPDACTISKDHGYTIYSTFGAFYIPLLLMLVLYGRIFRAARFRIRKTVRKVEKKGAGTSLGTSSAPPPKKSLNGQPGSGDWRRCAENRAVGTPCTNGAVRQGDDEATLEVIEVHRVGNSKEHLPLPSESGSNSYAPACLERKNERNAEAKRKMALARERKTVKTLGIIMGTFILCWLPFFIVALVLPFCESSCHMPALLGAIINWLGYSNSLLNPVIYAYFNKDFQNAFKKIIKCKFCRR
# [2] = target: 5-hydroxytryptamine receptor 2A (Rattus norvegicus, UniProt P14842); test: Displacement of [3H]ketanserin from 5HT2A receptor in Sprague-Dawley albinus rat frontal cortex membranes after 15 mins; type: cell membranes, Membrane
# Sequence of 5-hydroxytryptamine receptor 2A (P14842 whole entry): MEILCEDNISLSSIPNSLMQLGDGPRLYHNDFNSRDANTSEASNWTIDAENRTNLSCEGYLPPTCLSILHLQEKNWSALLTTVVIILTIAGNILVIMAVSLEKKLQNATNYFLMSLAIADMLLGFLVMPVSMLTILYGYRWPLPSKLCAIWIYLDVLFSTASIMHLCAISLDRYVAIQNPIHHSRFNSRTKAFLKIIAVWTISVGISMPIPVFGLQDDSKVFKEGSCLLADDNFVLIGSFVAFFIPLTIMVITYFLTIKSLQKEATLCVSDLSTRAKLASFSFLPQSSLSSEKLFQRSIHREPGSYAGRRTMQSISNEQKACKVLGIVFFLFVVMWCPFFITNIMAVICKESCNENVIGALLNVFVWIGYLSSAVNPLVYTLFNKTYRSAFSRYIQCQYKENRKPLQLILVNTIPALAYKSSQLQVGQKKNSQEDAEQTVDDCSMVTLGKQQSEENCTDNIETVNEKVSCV
# Method in brief: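 Rat frontal cortex membranes (male Sprague–Dawley, 180–200 g). Nonspecific binding was set with 1 μM cinanserin.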
# [3] = target: T2, 5-hydroxytryptamine receptor 1A (Homo sapiens) (UniProt P08908); test: Agonist activity at human 5HT1A receptor expressed in human HeLa cells assessed as inhibition of forskolin-stimulated cAMP production pretreated 20 mins before forskolin challenge measured after 2 hrs by RIA relative to control; type: functional, cell-based
# T2 sequence (whole entry): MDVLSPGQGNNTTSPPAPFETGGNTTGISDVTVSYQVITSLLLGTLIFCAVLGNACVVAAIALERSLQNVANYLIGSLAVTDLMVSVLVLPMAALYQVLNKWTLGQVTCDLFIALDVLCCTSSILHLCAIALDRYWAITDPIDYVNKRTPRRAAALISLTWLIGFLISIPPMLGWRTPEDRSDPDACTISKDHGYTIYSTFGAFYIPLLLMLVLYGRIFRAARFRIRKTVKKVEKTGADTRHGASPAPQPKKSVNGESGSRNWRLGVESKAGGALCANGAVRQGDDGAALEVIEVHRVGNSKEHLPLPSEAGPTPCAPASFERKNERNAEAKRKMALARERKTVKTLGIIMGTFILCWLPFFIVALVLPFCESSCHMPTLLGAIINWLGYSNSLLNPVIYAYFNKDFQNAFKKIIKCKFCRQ
# [4] = target: T3, 5-hydroxytryptamine receptor 1A (Homo sapiens, UniProt P08908); test: Agonist activity at human 5HT1A receptor expressed in human HeLa cells assessed as inhibition of forskolin-stimulated cAMP production […] measured after 2 hrs by RIA; type: functional, cell-based
# T3 sequence (P08908 whole entry): T2 sequence (whole entry)
# Method in brief: (§1)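 HeLa cells stably expressing the h5-HT1AR, grown in DMEM with 2 mM glutamine, 1 mM pyruvate and 10% heat-inactivated FCS, and used after 2–3 days at about 7.5 × 10^4 cells/well. After a PBS wash, cells were incubated 10 min in PBS with 0.5 mM isobutylmethylxanthine and 10 μM forskolin, with or without compound. The reaction was stopped with ice-cold ethanol, extracted 2 h and lyophilized; cAMP was measured by RIA.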
# [5] = target: D(2) dopamine receptor (Rattus norvegicus, UniProt P61169); test: Displacement of [3H]spiperone from dopamine D2 receptor in Sprague-Dawley albinus rat striatal membranes after 15 mins; type: cell membranes, Membrane
# Sequence of D(2) dopamine receptor (P61169 whole entry): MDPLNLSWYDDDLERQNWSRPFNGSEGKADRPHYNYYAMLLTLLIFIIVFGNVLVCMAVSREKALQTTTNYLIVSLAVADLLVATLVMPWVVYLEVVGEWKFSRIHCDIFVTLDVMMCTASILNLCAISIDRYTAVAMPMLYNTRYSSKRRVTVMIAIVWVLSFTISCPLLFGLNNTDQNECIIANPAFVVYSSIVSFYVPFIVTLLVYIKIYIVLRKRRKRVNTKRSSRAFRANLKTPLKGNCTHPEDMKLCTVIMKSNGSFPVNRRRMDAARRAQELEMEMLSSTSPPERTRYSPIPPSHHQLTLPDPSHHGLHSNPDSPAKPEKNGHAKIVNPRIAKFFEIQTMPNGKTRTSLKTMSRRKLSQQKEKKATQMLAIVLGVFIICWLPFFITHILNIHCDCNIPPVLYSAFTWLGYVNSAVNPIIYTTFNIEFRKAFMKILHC
# [6] = target: T4, Adrenergic receptor alpha-1 (Rattus norvegicus, UniProt P15823+P23944+P43140); test: Displacement of [3H]prazosin from alpha1 adrenoceptor in Sprague-Dawley albinus rat cerebral cortex membranes after 30 mins; type: cell membranes, Membrane
# T4 sequence (P15823 whole entry): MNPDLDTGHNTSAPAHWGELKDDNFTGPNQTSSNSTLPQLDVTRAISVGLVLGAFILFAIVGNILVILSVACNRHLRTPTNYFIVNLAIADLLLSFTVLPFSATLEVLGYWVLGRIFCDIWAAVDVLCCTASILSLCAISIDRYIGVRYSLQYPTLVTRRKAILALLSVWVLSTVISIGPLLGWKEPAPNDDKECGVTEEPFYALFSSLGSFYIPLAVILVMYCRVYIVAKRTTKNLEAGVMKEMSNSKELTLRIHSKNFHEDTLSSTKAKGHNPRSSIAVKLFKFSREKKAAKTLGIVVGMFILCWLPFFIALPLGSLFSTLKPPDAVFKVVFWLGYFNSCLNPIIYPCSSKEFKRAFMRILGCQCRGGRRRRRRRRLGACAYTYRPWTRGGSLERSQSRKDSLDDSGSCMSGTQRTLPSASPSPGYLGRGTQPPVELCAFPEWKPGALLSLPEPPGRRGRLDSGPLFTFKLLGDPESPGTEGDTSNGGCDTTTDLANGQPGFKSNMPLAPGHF
# T4 sequence (P23944 whole entry): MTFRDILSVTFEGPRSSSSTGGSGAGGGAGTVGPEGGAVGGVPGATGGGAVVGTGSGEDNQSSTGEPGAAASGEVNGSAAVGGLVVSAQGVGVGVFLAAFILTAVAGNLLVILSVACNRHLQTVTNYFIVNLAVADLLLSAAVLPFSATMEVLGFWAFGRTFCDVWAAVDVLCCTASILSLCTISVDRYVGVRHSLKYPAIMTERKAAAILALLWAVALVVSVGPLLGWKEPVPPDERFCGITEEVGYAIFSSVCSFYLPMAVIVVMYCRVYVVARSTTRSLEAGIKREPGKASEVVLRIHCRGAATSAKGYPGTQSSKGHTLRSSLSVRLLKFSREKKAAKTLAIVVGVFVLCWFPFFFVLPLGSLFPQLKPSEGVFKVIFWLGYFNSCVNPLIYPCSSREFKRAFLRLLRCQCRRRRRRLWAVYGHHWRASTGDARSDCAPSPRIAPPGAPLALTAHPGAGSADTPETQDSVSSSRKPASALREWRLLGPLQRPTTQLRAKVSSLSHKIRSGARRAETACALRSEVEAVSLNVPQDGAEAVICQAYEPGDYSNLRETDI
# T4 sequence (P43140 whole entry): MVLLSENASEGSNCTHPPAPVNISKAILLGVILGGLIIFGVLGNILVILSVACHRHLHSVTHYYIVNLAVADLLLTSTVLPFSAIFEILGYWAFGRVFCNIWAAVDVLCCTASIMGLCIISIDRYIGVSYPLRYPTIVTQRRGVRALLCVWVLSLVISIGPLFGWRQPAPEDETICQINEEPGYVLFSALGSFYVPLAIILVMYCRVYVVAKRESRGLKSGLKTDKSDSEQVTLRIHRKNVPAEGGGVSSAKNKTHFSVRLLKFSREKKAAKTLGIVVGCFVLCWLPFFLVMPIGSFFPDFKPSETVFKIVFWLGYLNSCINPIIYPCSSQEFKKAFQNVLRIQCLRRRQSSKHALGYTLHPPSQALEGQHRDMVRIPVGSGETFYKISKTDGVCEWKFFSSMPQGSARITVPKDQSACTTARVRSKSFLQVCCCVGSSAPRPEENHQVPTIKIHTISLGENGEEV
# Method in brief: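 Rat cerebral cortex membranes (about 250 μg protein; male Sprague–Dawley, 180–200 g) in 50 mM Tris-HCl with 10 mM MgCl2, pH 7.4. Incubation was 30 min at 25 °C with 0.2 nM [3H]prazosin and six competitor concentrations. Nonspecific binding was set with 10 μM phentolamine.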
# [7] = target: T5, 5-hydroxytryptamine receptor 3A (Rattus norvegicus, UniProt P35563); test: Displacement of [3H]-LY278584 from 5HT3 receptor in Sprague-Dawley albinus rat cerebral cortex membranes after 30 mins; type: cell membranes, Membrane
# T5 sequence (P35563 whole entry): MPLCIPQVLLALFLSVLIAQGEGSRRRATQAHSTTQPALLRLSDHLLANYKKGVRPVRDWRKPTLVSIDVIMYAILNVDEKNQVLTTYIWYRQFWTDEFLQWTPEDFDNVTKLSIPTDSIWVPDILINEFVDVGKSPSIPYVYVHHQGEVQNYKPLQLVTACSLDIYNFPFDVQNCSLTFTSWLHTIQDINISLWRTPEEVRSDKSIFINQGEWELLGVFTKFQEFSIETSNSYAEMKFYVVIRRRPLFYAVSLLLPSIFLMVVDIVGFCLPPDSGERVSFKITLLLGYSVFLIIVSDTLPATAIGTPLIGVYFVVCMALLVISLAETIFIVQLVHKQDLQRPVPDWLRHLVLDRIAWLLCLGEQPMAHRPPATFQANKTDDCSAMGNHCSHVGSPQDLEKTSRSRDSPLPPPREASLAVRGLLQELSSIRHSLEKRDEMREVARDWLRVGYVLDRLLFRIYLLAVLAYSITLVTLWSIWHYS
# [8] = target: 5-hydroxytryptamine receptor 4 (Rattus norvegicus, UniProt Q62758); test: Displacement of [3H]GR113808 from 5HT4 receptor in Sprague-Dawley albinus rat striatal membranes after 30 mins by scintillation counting; type: cell membranes, Membrane
# Sequence of 5-hydroxytryptamine receptor 4 (Q62758 whole entry): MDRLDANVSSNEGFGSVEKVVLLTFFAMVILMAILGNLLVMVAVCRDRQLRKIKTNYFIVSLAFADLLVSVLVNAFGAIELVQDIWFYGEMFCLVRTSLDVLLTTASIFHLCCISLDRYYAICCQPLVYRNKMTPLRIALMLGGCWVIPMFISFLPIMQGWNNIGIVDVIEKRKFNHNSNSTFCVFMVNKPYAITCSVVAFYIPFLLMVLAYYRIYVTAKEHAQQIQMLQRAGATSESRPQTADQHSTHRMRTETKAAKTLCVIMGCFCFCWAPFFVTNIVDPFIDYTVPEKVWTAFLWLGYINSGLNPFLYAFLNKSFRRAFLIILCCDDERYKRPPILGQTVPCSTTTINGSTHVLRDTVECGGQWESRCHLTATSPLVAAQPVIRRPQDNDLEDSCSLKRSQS
# [9] = target: 5-hydroxytryptamine receptor 7 (Rattus norvegicus, UniProt P32305); test: Displacement of [3H]-5-CT from 5HT7 receptor in Sprague-Dawley albinus rat hyphalamic membranes after 120 mins; type: cell membranes, Membrane
# Sequence of 5-hydroxytryptamine receptor 7 (P32305 whole entry): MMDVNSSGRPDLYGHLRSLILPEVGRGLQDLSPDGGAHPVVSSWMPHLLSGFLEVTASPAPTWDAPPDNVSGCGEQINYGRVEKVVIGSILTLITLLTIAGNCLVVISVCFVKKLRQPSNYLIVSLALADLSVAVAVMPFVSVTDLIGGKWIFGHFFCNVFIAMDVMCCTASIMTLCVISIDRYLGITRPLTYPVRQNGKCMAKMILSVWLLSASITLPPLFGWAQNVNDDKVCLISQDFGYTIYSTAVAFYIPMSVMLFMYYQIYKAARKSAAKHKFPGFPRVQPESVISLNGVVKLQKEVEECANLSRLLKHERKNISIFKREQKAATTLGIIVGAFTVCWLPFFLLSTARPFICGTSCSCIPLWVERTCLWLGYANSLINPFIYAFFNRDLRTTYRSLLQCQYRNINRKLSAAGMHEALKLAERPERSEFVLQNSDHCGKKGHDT
# [10] = target: T2, 5-hydroxytryptamine receptor 1A (Homo sapiens); test: Partial agonist activity at human 5HT1A receptor expressed in human HeLa cells assessed as inhibition of forskolin-stimulated cAMP production pretreated 20 mins before forskolin challenge measured after 2 hrs by RIA; type: functional, cell-based; method in brief: as §1
Ki [1] [nM],Ki [2] [nM],SMILES,other results
5.9,> 1000,O=C1C2CCCN2C(=O)N1CCCCCCNCC1CCc2ccccc2O1 (stereo unspecified),Emax [3]: 91.2%; EC50 [4]: 21.8 nM
,,Cl.O=C1C2CCCN2C(=O)N1CCCCNCCc1ccc2ccccc2c1 (stereo unspecified),Ki [5]: > 1000 nM; Ki [6]: 99 nM; Ki [7]: > 1000 nM
,> 1000,O=C1C2CCCN2C(=O)N1Cc1cccc(CNCC2CCc3ccccc3O2)c1 (stereo unspecified),
13,> 1000,O=C1C2CSCN2C(=O)N1CCCCNCC1CCc2ccccc2O1 (stereo unspecified),Emax [3]: 89.3%
27,> 1000,O=C1C2CCCN2C(=O)N1C/C=C/CNCC1CCc2ccccc2O1 (stereo unspecified),
28,> 1000,O=C1C2CCCN2C(=O)N1Cc1ccc(CNCC2CCc3ccccc3O2)cc1 (stereo unspecified),
49,> 1000,O=C1C2CCCN2C(=O)N1CCCCNCc1ccc2ccccc2c1 (stereo unspecified),
12.9,> 1000,O=C1C2CCCN2C(=O)N1CCCCCNCC1CCc2ccccc2O1 (stereo unspecified),Emax [3]: 92.5%; EC50 [4]: 157 nM
> 1000,,O=C1C2CCCN2C(=O)N1CCCCNCc1cccc2ccccc12 (stereo unspecified),
,> 1000,Cl.O=C1C2CCCN2C(=O)N1CCCCNCCc1cccc2ccccc12 (stereo unspecified),Ki [8]: > 1000 nM; Ki [5]: > 1000 nM; Ki [9]: > 1000 nM; Ki [6]: > 1000 nM; Ki [7]: > 1000 nM
2.4,> 1000,O=C1C2CCCCN2C(=O)N1CCCCNCC1CCc2ccccc2O1 (stereo unspecified),Emax [3]: 77.9%; Activity [10]: Active
114,,O=C1C2CCCN2C(=O)N1C/C=C\CNCC1CCc2ccccc2O1 (stereo unspecified),

SMILES,Ki [1] [nM],Ki [2] [nM],other results
O=C1C2CCCN2C(=O)N1CCCCNCCc1ccccn1 (stereo unspecified),> 1000,,
O=C1C2CCCN2C(=O)N1CCCCNCc1cccs1 (stereo unspecified),> 1000,,
O=C1C2CCCN2C(=O)N1CC#CCNCC1CCc2ccccc2O1 (stereo unspecified),> 1000,,
